Test results taken from ChEMBL document CHEMBL1145480, “Horizontal gene transfer of ftsI, encoding penicillin-binding protein 3, in Haemophilus influenzae” (2007).
In brackets after ≈: the same amount, converted by molar mass.

Legend:
Assay type in all cases: functional
Haemophilus influenzae [1] = assay: Antibacterial activity against Haemophilus influenzae MSC06647 by broth microdilution method
How it was run: (§1)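 MICs were determined by broth dilution following CLSI guidelines (approved standard M7-A7). The agents were rifampin, cefdinir and fosfomycin. Strains were routinely grown on chocolate II agar or in brain heart infusion broth with 2% defibrinated, lysed horse blood plus 15 μg/ml β-NAD+.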

Haemophilus influenzae [2] = assay: Antibacterial activity against rifampin and cefdinir-resistant Haemophilus influenzae RdRIF/MSC06651 mutant by broth microdilution method; how it was run: as §1
Haemophilus influenzae [3] = assay: Antibacterial activity against rifampin and cefdinir-resistant Haemophilus influenzae RdRIF/MSC06663 mutant by broth microdilution method; how it was run: as §1
Haemophilus influenzae [4] = assay: Antibacterial activity against Haemophilus influenzae MSC06663 by broth microdilution method; how it was run: as §1
Haemophilus influenzae [5] = assay: Antibacterial activity against rifampin-resistant Haemophilus influenzae RdRIF by broth microdilution method; how it was run: as §1
Haemophilus influenzae [6] = assay: Antibacterial activity against Haemophilus influenzae MSC06651 by broth microdilution method; how it was run: as §1
Haemophilus influenzae [7] = assay: Antibacterial activity against rifampin and cefdinir-resistant Haemophilus influenzae RdRIF/MSC06647 mutant by broth microdilution method; how it was run: as §1
Haemophilus influenzae [8] = assay: Antibacterial activity against Haemophilus influenzae Rd by broth microdilution method; how it was run: as §1
[9] = test system: Aggregatibacter aphrophilus; assay: Antibacterial activity against Haemophilus aphrophilus ATCC 33389 by broth microdilution method
Haemophilus influenzae [10] = assay: Antibacterial activity against Haemophilus influenzae MSC01432 by broth microdilution method; how it was run: as §1
Aggregatibacter segnis = assay: Antibacterial activity against Haemophilus segnis ATCC 33393 by broth microdilution method
Haemophilus haemolyticus [11] = assay: Antibacterial activity against Haemophilus haemolyticus MSC07286 by broth microdilution method
[12] = test system: Haemophilus parahaemolyticus; assay: Antibacterial activity against Haemophilus parahaemolyticus ATCC 10014 by broth microdilution method
Haemophilus influenzae [13] = assay: Antibacterial activity against Haemophilus influenzae MSC07771 by broth microdilution method; how it was run: as §1
Haemophilus influenzae [14] = assay: Antibacterial activity against Haemophilus influenzae MSC02022 by broth microdilution method; how it was run: as §1
Haemophilus influenzae [15] = assay: Antibacterial activity against Haemophilus influenzae MSC07169 by broth microdilution method; how it was run: as §1
Haemophilus influenzae [16] = assay: Antibacterial activity against Haemophilus influenzae MSC02070 by broth microdilution method; how it was run: as §1
[17] = test system: Haemophilus paraphrohaemolyticus; assay: Antibacterial activity against Haemophilus paraphrohaemolyticus ATCC 29237 by broth microdilution method
Haemophilus influenzae [18] = assay: Antibacterial activity against Haemophilus influenzae MSC01363 by broth microdilution method; how it was run: as §1
[19] = test system: Haemophilus parainfluenzae; assay: Antibacterial activity against Haemophilus parainfluenzae ATCC 33392 by broth microdilution method
Haemophilus influenzae [20] = assay: Antibacterial activity against Haemophilus influenzae MSC01869 by broth microdilution method; how it was run: as §1
Haemophilus influenzae [21] = assay: Antibacterial activity against Haemophilus influenzae MSC02104 by broth microdilution method
Haemophilus influenzae [22] = assay: Antibacterial activity against Haemophilus influenzae MSC01855 by broth microdilution method; how it was run: as §1
Haemophilus influenzae [23] = assay: Antibacterial activity against Haemophilus influenzae MSC02149 by broth microdilution method; how it was run: as §1
Haemophilus haemolyticus [24] = assay: Antibacterial activity against Haemophilus haemolyticus ATCC 33390 by broth microdilution method
Haemophilus influenzae [25] = assay: Antibacterial activity against Haemophilus influenzae MSC07237 by broth microdilution method; how it was run: as §1
[26] = test system: Aggregatibacter aphrophilus; assay: Antibacterial activity against Haemophilus paraphrophilus ATCC 29241 by broth microdilution method
Haemophilus influenzae [27] = assay: Antibacterial activity against Haemophilus influenzae MSC01400 by broth microdilution method; how it was run: as §1

C[C@@H]1O[C@@H]1P(=O)(O)O [FOSFOMYCIN]
MIC (Haemophilus influenzae [1]): 0.12 µg/mL (≈ 0.869 µM)
MIC (Haemophilus influenzae [2]): 1 µg/mL (≈ 7.24 µM)
MIC (Haemophilus influenzae [3]): 2 µg/mL (≈ 14.5 µM)
MIC (Haemophilus influenzae [4]): 0.06 µg/mL (≈ 0.435 µM)
MIC (Haemophilus influenzae [5]): 2 µg/mL (≈ 14.5 µM)
MIC (Haemophilus influenzae [6]): 256 µg/mL (≈ 1850 µM)
MIC (Haemophilus influenzae [7]): 2 µg/mL (≈ 14.5 µM)
MIC (Haemophilus influenzae [8]): 2 µg/mL (≈ 14.5 µM)

CO[C@H]1/C=C/O[C@@]2(C)Oc3c(C)c(O)c4c(O)c(c(/C=N/N5CCN(C)CC5)c(O)c4c3C2=O)NC(=O)/C(C)=C\C=C\[C@H](C)[C@H](O)[C@@H](C)[C@@H](O)[C@@H](C)[C@H](OC(C)=O)[C@@H]1C [RIFAMPIN]
MIC (Haemophilus influenzae [1]): 0.25 µg/mL (≈ 0.304 µM)
MIC (Haemophilus influenzae [2]): > 128 µg/mL
MIC (Haemophilus influenzae [3]): > 128 µg/mL
MIC (Haemophilus influenzae [4]): 0.5 µg/mL (≈ 0.608 µM)
MIC (Haemophilus influenzae [5]): > 128 µg/mL
MIC (Haemophilus influenzae [6]): 0.5 µg/mL (≈ 0.608 µM)
MIC (Haemophilus influenzae [7]): > 128 µg/mL
MIC (Haemophilus influenzae [8]): 0.5 µg/mL (≈ 0.608 µM)

CC1(C)S[C@@H]2[C@H](NC(=O)[C@H](N)c3ccccc3)C(=O)N2[C@H]1C(=O)O [AMPICILLIN]
MIC (Haemophilus influenzae [1]): 2 µg/mL (≈ 5.72 µM)
MIC [9]: 0.5 µg/mL (≈ 1.43 µM)
MIC (Haemophilus influenzae [10]): 1 µg/mL (≈ 2.86 µM)
MIC (Aggregatibacter segnis): 0.5 µg/mL (≈ 1.43 µM)
MIC (Haemophilus haemolyticus [11]): 2 µg/mL (≈ 5.72 µM)
MIC [12]: 0.25 µg/mL (≈ 0.715 µM)
MIC (Haemophilus influenzae [4]): 1 µg/mL (≈ 2.86 µM)
MIC (Haemophilus influenzae [13]): 2 µg/mL (≈ 5.72 µM)
MIC (Haemophilus influenzae [14]): 1 µg/mL (≈ 2.86 µM)
MIC (Haemophilus influenzae [15]): 1 µg/mL (≈ 2.86 µM)
MIC (Haemophilus influenzae [5]): 0.25 µg/mL (≈ 0.715 µM)
MIC (Haemophilus influenzae [16]): 8 µg/mL (≈ 22.9 µM)
MIC [17]: 0.25 µg/mL (≈ 0.715 µM)
MIC (Haemophilus influenzae [18]): 2 µg/mL (≈ 5.72 µM)
MIC [19]: 0.5 µg/mL (≈ 1.43 µM)
MIC (Haemophilus influenzae [20]): > 64 µg/mL
MIC (Haemophilus influenzae [21]): > 64 µg/mL
MIC (Haemophilus influenzae [22]): 4 µg/mL (≈ 11.4 µM)
MIC (Haemophilus influenzae [23]): 8 µg/mL (≈ 22.9 µM)
MIC (Haemophilus haemolyticus [24]): 0.5 µg/mL (≈ 1.43 µM)
MIC (Haemophilus influenzae [25]): 4 µg/mL (≈ 11.4 µM)
MIC (Haemophilus influenzae [6]): 2 µg/mL (≈ 5.72 µM)
MIC [26]: 0.25 µg/mL (≈ 0.715 µM)
MIC (Haemophilus influenzae [27]): 8 µg/mL (≈ 22.9 µM)

C=CC1=C(C(=O)O)N2C(=O)[C@@H](NC(=O)/C(=N\O)c3csc(N)n3)[C@H]2SC1 [CEFDINIR]
MIC (Haemophilus influenzae [1]): 1 µg/mL (≈ 2.53 µM)
MIC [9]: 0.12 µg/mL (≈ 0.303 µM)
MIC (Haemophilus influenzae [2]): 8 µg/mL (≈ 20.2 µM)
MIC (Haemophilus influenzae [3]): 8 µg/mL (≈ 20.2 µM)
MIC (Haemophilus influenzae [10]): 2 µg/mL (≈ 5.06 µM)
MIC (Aggregatibacter segnis): 0.06 µg/mL (≈ 0.152 µM)
MIC (Haemophilus haemolyticus [11]): 2 µg/mL (≈ 5.06 µM)
MIC [12]: 0.016 µg/mL (≈ 0.0405 µM)
MIC (Haemophilus influenzae [4]): 2 µg/mL (≈ 5.06 µM)
MIC (Haemophilus influenzae [13]): 1 µg/mL (≈ 2.53 µM)
MIC (Haemophilus influenzae [14]): 2 µg/mL (≈ 5.06 µM)
MIC (Haemophilus influenzae [15]): 1 µg/mL (≈ 2.53 µM)
MIC (Haemophilus influenzae [5]): 0.25 µg/mL (≈ 0.632 µM)
MIC (Haemophilus influenzae [16]): 8 µg/mL (≈ 20.2 µM)
MIC [17]: 0.016 µg/mL (≈ 0.0405 µM)
MIC (Haemophilus influenzae [18]): 1 µg/mL (≈ 2.53 µM)
MIC [19]: 0.12 µg/mL (≈ 0.303 µM)
MIC (Haemophilus influenzae [20]): 8 µg/mL (≈ 20.2 µM)
MIC (Haemophilus influenzae [21]): 16 µg/mL (≈ 40.5 µM)
MIC (Haemophilus influenzae [22]): 8 µg/mL (≈ 20.2 µM)
MIC (Haemophilus influenzae [23]): 16 µg/mL (≈ 40.5 µM)
MIC (Haemophilus haemolyticus [24]): 0.12 µg/mL (≈ 0.303 µM)
MIC (Haemophilus influenzae [25]): 16 µg/mL (≈ 40.5 µM)
MIC (Haemophilus influenzae [6]): 8 µg/mL (≈ 20.2 µM)
MIC [26]: 0.06 µg/mL (≈ 0.152 µM)
MIC (Haemophilus influenzae [7]): 2 µg/mL (≈ 5.06 µM)
MIC (Haemophilus influenzae [27]): 8 µg/mL (≈ 20.2 µM)
MIC (Haemophilus influenzae [8]): 0.25 µg/mL (≈ 0.632 µM)
